Data set [1] concerns Mycobacterium tuberculosis. Description: Antimycobacterial activity against Mycobacterium tuberculosis H37Rv CNCTC My 331/88 after 14 days. It is filed as functional. The settings on record: H37Rv CNCTC My 331/88, 336 h. In outline:
(§1)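 M. tuberculosis strains (H37Rv and clinical MDR/XDR isolates) tested by microdilution in Šula's semisynthetic medium. Compounds were dissolved in DMSO and tested at 32 to 0.03 µM in twofold steps. Inoculum was a 1.0 McFarland suspension diluted 10-3. Plates were incubated at 37 °C and read at 14 and 21 days.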

Data set [2] relates to Mycobacterium tuberculosis. Description: Antimycobacterial activity against Mycobacterium tuberculosis H37Rv CNCTC My 331/88 after 21 days. The conditions noted are these: H37Rv CNCTC My 331/88, 504 h. The data set is classed as functional. In outline:
as §1

Data set [3] relates to Mycobacterium avium. Put plainly: Antimycobacterial activity against Mycobacterium avium CNCTC My 330/88 after 14 days. The settings on record: CNCTC My 330/88, 336 h. The data set is classed as functional. The gist of the method: (§2)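 M. avium was tested by microdilution in Šula's semisynthetic medium, with compounds dissolved in DMSO and serially diluted from 1000 down to 1. Inoculum was a 1.0 McFarland suspension diluted 10-5. Plates were incubated at 37 °C and read at 14 and 21 days. […] Isoniazid and rifampicin served as standards.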

Data set [4] has as its system Mycobacterium avium. Description: Antimycobacterial activity against Mycobacterium avium CNCTC My 330/88 after 21 days. The data set is classed as functional. The settings on record: CNCTC My 330/88, 504 h. In outline:
as §2

The subject of data set [5] is Mycobacterium kansasii. Put plainly: Antimycobacterial activity against Mycobacterium kansasii CNCTC My 235/80 after 7 days. It is filed as functional. The conditions noted are these: CNCTC My 235/80, 168 h. The gist of the method:
(§3)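 Microdilution in Šula's semisynthetic medium; compounds in DMSO at 32–0.03 µM. Inoculum from 1.0 McFarland suspension diluted 10-4. […] Isoniazid and rifampicin as reference drugs.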

Data set [6] concerns Mycobacterium kansasii. Description: Antimycobacterial activity against Mycobacterium kansasii CNCTC My 235/80 after 14 days. It is filed as functional. The settings on record: CNCTC My 235/80, 336 h. In outline: as §3
Data set [7] relates to Mycobacterium kansasii. Put plainly: Antimycobacterial activity against Mycobacterium kansasii CNCTC My 235/80 after 21 days. The data set is classed as functional. The conditions noted are these: CNCTC My 235/80, 504 h. The gist of the method:
as §3

Data set [8] relates to Mycobacterium kansasii. Put plainly: Antimycobacterial activity against Mycobacterium kansasii 6509/96 after 7 days. The settings on record: 6509/96, 168 h. The data set is classed as functional. In outline: as §3
For data set [9], the system named is Mycobacterium kansasii. Put plainly: Antimycobacterial activity against Mycobacterium kansasii 6509/96 after 14 days. The data set is classed as functional. The settings on record: 6509/96, 336 h. The gist of the method: as §3
The test system of data set [10] is Mycobacterium kansasii. Description: Antimycobacterial activity against Mycobacterium kansasii 6509/96 after 21 days. The settings on record: 6509/96, 504 h. It is filed as functional. In outline: as §3
Data set [11] deals with Mycobacterium tuberculosis. Put plainly: Antimycobacterial activity against XDR Mycobacterium tuberculosis Praha 131 after 14 days. The data set is classed as functional. The conditions noted are these: for MIC99: Praha 131, 336 h. In outline: as §1
The subject of data set [12] is Mycobacterium tuberculosis. Put plainly: Antimycobacterial activity against XDR Mycobacterium tuberculosis Praha 131 after 21 days. The data set is classed as functional. The conditions noted are these: Praha 131, 504 h. The gist of the method:
as §1

The next data set concerns HepG2. Put plainly: Cytotoxicity against human HepG2 cells assessed as reduction in cell viability after 48 hrs by CellTiter 96 aqueous one solution assay. It is filed as cell-based. The conditions noted are these: HepG2, 48 h.
Data set [13] in a line: Cytotoxicity against human HepG2 cells assessed as cell viability at 30 uM after 48 hrs by CellTiter 96 aqueous one solution assay relative to control. The data set is classed as cell-based. The conditions noted are these: read-out: Activity. In outline: (§4)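 HepG2 (DMEM, 10% FBS, 1 mM pyruvate) or A431 (DMEM, 10% FBS) seeded 10,000 cells/well, 24 h at 37 °C, 5% CO2, then 30 µM compound for 48 h. MTS reagent 60 min, absorbance 490 nm, background subtracted; 0.1% DMSO vehicle = 100%, 10% SDS = 0% viability.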

A further data set relates to A-431. Put plainly: Cytotoxicity against human A431 cells assessed as reduction in cell viability after 48 hrs by CellTiter 96 aqueous one solution assay. It is filed as cell-based. The conditions noted are these: A-431, 48 h.
A short description of data set [14]: Cytotoxicity against human A431 cells assessed as cell viability at 30 uM after 48 hrs by CellTiter 96 aqueous one solution assay relative to control. The data set is classed as cell-based, A-431. The conditions noted are these: read-out: Activity. In outline:
as §4

The subject of data set [15] is Staphylococcus aureus. Description: Antibacterial activity against Staphylococcus aureus subsp. aureus ATCC 29213 CCM 4223 at highest concentration measured after 24 to 48 hrs by alamar blue dye based broth microdilution assay. It is filed as functional, organism-based. In general terms: Alamar Blue is a resazurin reagent that responds to reducing activity.
Data set [16] concerns Staphylococcus aureus. Put plainly: Antibacterial activity against methicillin-resistant Staphylococcus aureus subsp. aureus ATCC 43300 CCM 4750 at highest concentration measured after 24 to 48 hrs by alamar blue dye based broth microdilution assay. The data set is classed as functional, organism-based.
In data set [17] the test system is Staphylococcus epidermidis. Put plainly: Antibacterial activity against Staphylococcus epidermidis at highest concentration measured after 24 to 48 hrs by alamar blue dye based broth microdilution assay. The data set is classed as functional, organism-based.
For a further data set, the system named is Enterococcus faecalis. Description: Antibacterial activity against Enterococcus faecalis ATCC 29212 CCM 4224 at highest concentration measured after 24 to 48 hrs by alamar blue dye based broth microdilution assay. It is filed as functional, organism-based.
A further data set concerns Escherichia coli. Description: Antibacterial activity against Escherichia coli ATCC 25922 CCM 3954 at highest concentration measured after 24 to 48 hrs by alamar blue dye based broth microdilution assay. It is filed as functional, organism-based.
The next data set deals with Klebsiella pneumoniae. Description: Antibacterial activity against Klebsiella pneumoniae at highest concentration measured after 24 to 48 hrs by alamar blue dye based broth microdilution assay. The data set is classed as functional, organism-based.
In a further data set the test system is Serratia marcescens. Put plainly: Antibacterial activity against Serratia marcescens at highest concentration measured after 24 to 48 hrs by alamar blue dye based broth microdilution assay. The data set is classed as functional, organism-based.
The next data set relates to Pseudomonas aeruginosa. Description: Antibacterial activity against Pseudomonas aeruginosa ATCC 27853 CCM 3955 at highest concentration measured after 24 to 48 hrs by alamar blue dye based broth microdilution assay. It is filed as functional, organism-based.
A further data set concerns Candida albicans. Description: Antifungal activity against Candida albicans ATCC 24433 CCM 8320 at highest concentration measured after 24 to 48 hrs by alamar blue dye based broth microdilution assay. The data set is classed as functional, organism-based.
In the next data set the test system is Pichia kudriavzevii. Description: Antifungal activity against Candida krusei ATCC 6258 CCM8271 at highest concentration measured after 24 to 48 hrs by alamar blue dye based broth microdilution assay. It is filed as functional, organism-based.
The test system of the next data set is Candida parapsilosis. Description: Antifungal activity against Candida parapsilosis ATCC 22019 CCM 8260 at highest concentration measured after 24 to 48 hrs by alamar blue dye based broth microdilution assay. The data set is classed as functional, organism-based.
For a further data set, the system named is Candida tropicalis. Description: Antifungal activity against Candida tropicalis ATCC 750 CCM 8264 at highest concentration measured after 24 to 48 hrs by alamar blue dye based broth microdilution assay. It is filed as functional, organism-based.
For a further data set, the system named is Aspergillus fumigatus. Put plainly: Antifungal activity against Aspergillus fumigatus ATCC 204305 at highest concentration measured after 24 to 48 hrs by alamar blue dye based broth microdilution assay. The data set is classed as functional, organism-based.
For another data set, the system named is Aspergillus flavus. Description: Antifungal activity against Aspergillus flavus CCM 8363 at highest concentration measured after 24 to 48 hrs by alamar blue dye based broth microdilution assay. It is filed as functional, organism-based.
The next data set deals with Lichtheimia corymbifera. Description: Antifungal activity against Lichtheimia corymbifera CCM 8077 at highest concentration measured after 24 to 48 hrs by alamar blue dye based broth microdilution assay. The data set is classed as functional, organism-based.
In data set [18] the test system is Trichophyton interdigitale. Put plainly: Antifungal activity against Trichophyton interdigitale ATCC 9533 CCM 8377 at highest concentration measured after 72 to 120 hrs by alamar blue dye based broth microdilution assay. It is filed as functional.

pIC50: −log10 of the molar value. ≈ marks a conversion by molar mass, not a printed value. Calls of active or inactive are those of the source. The calls are words filed in the database; no cut-off is given here. Where only a bound is given, the exact number is not on record here.

As for `O=[N+]([O-])c1cc(CSc2nnc(C3CCCCC3)n2Cc2ccccc2)cc(C(F)(F)F)c1`, the MIC99 (commonly an inhibitory concentration at the 99% level, which refers to growth in some studies and to a panel of isolates in others) in [1] was 16 µM (≈ 7.62 µg/mL); in data set [2] it was 16 µM (≈ 7.62 µg/mL); in the data set with Mycobacterium avium [3], 250 µM (≈ 119 µg/mL); in the data set with Mycobacterium avium [4], 250 µM (≈ 119 µg/mL); in the data set with Mycobacterium kansasii [5] it was 16 µM (≈ 7.62 µg/mL); with Mycobacterium kansasii [6] it was 16 µM (≈ 7.62 µg/mL). Besides, the MIC99 in the data set with Mycobacterium kansasii [7] was determined as 16 µM (≈ 7.62 µg/mL); in the data set on Mycobacterium kansasii [8], 16 µM (≈ 7.62 µg/mL); in the data set on Mycobacterium kansasii [9], 16 µM (≈ 7.62 µg/mL); in the data set with Mycobacterium kansasii [10], 32 µM (≈ 15.2 µg/mL); in data set [11], 16 µM (≈ 7.62 µg/mL); in data set [12] it was 16 µM (≈ 7.62 µg/mL). Moreover, the pIC50 with HepG2 and in the data set on A-431 was less than 4.52 each time. For the same molecule, the viability at 48 h, 30 µM in [13] turned out to be 79%; in data set [14], 67%.
In data set [11], `CN[C@@H]1[C@H](O[C@H]2[C@H](O[C@H]3[C@H](O)[C@@H](O)[C@H](N=C(N)N)[C@@H](O)[C@@H]3N=C(N)N)O[C@@H](C)[C@]2(O)C=O)O[C@@H](CO)[C@H](O)[C@H]1O` [STREPTOMYCIN] registered an MIC99 of more than 32 µM.
`O=[N+]([O-])c1cc(CSc2nnc(-c3ccccc3)n2Cc2ccccc2)cc([N+](=O)[O-])c1`: the MIC99 in [1] is 4 µM (≈ 1.79 µg/mL); in [2], 4 µM (≈ 1.79 µg/mL); against Mycobacterium avium [3], more than 1000 µM; in the data set with Mycobacterium avium [4] it was more than 1000 µM; against Mycobacterium kansasii [5] it was 2 µM (≈ 0.895 µg/mL); in the data set on Mycobacterium kansasii [6] it was 4 µM (≈ 1.79 µg/mL). Also, the MIC99 against Mycobacterium kansasii [7] was 8 µM (≈ 3.58 µg/mL); against Mycobacterium kansasii [8] it was 2 µM (≈ 0.895 µg/mL); against Mycobacterium kansasii [9] it was 8 µM (≈ 3.58 µg/mL); against Mycobacterium kansasii [10], 8 µM (≈ 3.58 µg/mL); in data set [11], 2 µM (≈ 0.895 µg/mL); in [12] it was 4 µM (≈ 1.79 µg/mL). In addition, the result (with Staphylococcus aureus [15]; in the data set on Staphylococcus aureus [16]; in data set [17]; in the data set on Enterococcus faecalis; with Escherichia coli; with Klebsiella pneumoniae) was inactive. Moreover, the outcome in the data set with Serratia marcescens, with Pseudomonas aeruginosa, in the data set on Candida albicans, in the data set on Pichia kudriavzevii, with Candida parapsilosis and with Candida tropicalis was inactive. The result (in the data set on Aspergillus fumigatus; with Aspergillus flavus; with Lichtheimia corymbifera; in data set [18]) was inactive. The pIC50 with HepG2 and with A-431 was less than 4.52 each time. The viability at 48 h, 30 µM in data set [13] came to 107%; in data set [14] it was 69%.
Regarding GENTAMICIN, the MIC>99 in data set [11] is more than 8 µM.

These data come from ChEMBL document CHEMBL4373711, “Development of 3,5-Dinitrophenyl-Containing 1,2,4-Triazoles and Their Trifluoromethyl Analogues as Highly Efficient Antitubercular Agents Inhibiting Decaprenylphosphoryl-β-d-ribofuranose 2'-Oxidase” (J Med Chem, 2019).
